Results taken from ChEMBL document CHEMBL3259608, “Synthesis of a terphenyl substituted 4-aza-2,3-didehydropodophyllotoxin analogues as inhibitors of tubulin polymerization and apoptosis inducers” (Bioorg Med Chem, 2014).
Active and inactive are the calls of the source. No cut-off for these calls is given here.

Columns and labels:
A549 [1] = assay: Anticancer activity against human A549 cells after 48 hrs by MTT assay; assay type: functional, cell-based; conditions: A549, 48 h
Procedure, shortened: (§1)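 MTT assay: 1×10⁴ cells/well seeded in DMEM with 10% FBS, 24 h at 37°C in CO₂ before dosing. Compounds diluted in medium, vehicle control included, 48 h exposure. MTT (5 mg/mL stock) added for 4 h, formazan dissolved in DMSO, absorbance read at 540 nm. IC50 averaged from three individual experiments.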

HT-29 = assay: Anticancer activity against human HT-29 cells after 48 hrs by MTT assay; assay type: functional, cell-based; conditions: HT-29, 48 h; procedure, shortened: as §1
ACHN = assay: Anticancer activity against human ACHN cells after 48 hrs by MTT assay; assay type: functional, cell-based; procedure, shortened: as §1
DU-145 = assay: Anticancer activity against human DU145 cells after 48 hrs by MTT assay; assay type: functional, cell-based; conditions: DU-145, 48 h; procedure, shortened: as §1
HeLa = assay: Anticancer activity against human HeLa cells after 48 hrs by MTT assay; assay type: functional, cell-based; procedure, shortened: as §1
A549 [2] = assay: Cell cycle arrest in human A549 cells assessed as accumulation at sub-G1 phase at 0.5 uM after 48 hrs by propidium iodide staining-based flow cytometric analysis (reference value: 6.47%); assay type: functional
A549 [3] = assay: Cell cycle arrest in human A549 cells assessed as accumulation at sub-G1 phase at 1 uM after 48 hrs by propidium iodide staining-based flow cytometric analysis (reference value: 6.47%); assay type: functional
A549 [4] = assay: Cell cycle arrest in human A549 cells assessed as accumulation at G0/G1 phase at 0.5 uM after 48 hrs by propidium iodide staining-based flow cytometric analysis (reference value: 78.23%); assay type: functional
A549 [5] = assay: Cell cycle arrest in human A549 cells assessed as accumulation at G0/G1 phase at 1 uM after 48 hrs by propidium iodide staining-based flow cytometric analysis (reference value: 78.23%); assay type: functional
A549 [6] = assay: Cell cycle arrest in human A549 cells assessed as accumulation at S phase at 0.5 uM after 48 hrs by propidium iodide staining-based flow cytometric analysis (reference value: 3.57%); assay type: functional
A549 [7] = assay: Cell cycle arrest in human A549 cells assessed as accumulation at S phase at 1 uM after 48 hrs by propidium iodide staining-based flow cytometric analysis (reference value: 3.57%); assay type: functional
A549 [8] = assay: Cell cycle arrest in human A549 cells assessed as accumulation at G2/M phase at 0.5 uM after 48 hrs by propidium iodide staining-based flow cytometric analysis (reference value: 11.73%); assay type: functional
A549 [9] = assay: Cell cycle arrest in human A549 cells assessed as accumulation at G2/M phase at 1 uM after 48 hrs by propidium iodide staining-based flow cytometric analysis (reference value: 11.73%); assay type: functional
Tubulin (Homo sapiens) [10] = biological target: T1, Tubulin (Homo sapiens) (UniProt P68371+Q9H4B7+P0DPH7+P68366+Q13509+Q71U36+P04350+Q3ZCM7+P07437+P68363+Q9BQE3+Q6PEY2+Q13885+Q9BVA1+Q9BUF5); assay: Inhibition of tubulin (unknown origin) polymerization at 3 uM measured for 1 hr by fluorescence assay relative to control; assay type: protein-complex assay
Procedure, shortened: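 Tubulin polymerization kit, fluorescence-reporter based. Reaction in PEM buffer with GTP, with or without compound at 3 µM final. Reporter incorporation followed as fluorescence increase (excitation 360 nm, emission 420 nm) for 1 h at 37°C. Mean of two experiments, each in triplicate.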

Tubulin = assay: Inhibition of tubulin (unknown origin) polymerization measured for 1 hr by fluorescence assay; assay type: protein-complex assay, Homo sapiens
Tubulin (Homo sapiens) [11] = biological target: T1, Tubulin (Homo sapiens); assay: Inhibition of alpha-tubulin polymerization in human A549 cells at 1 uM after 48 hrs by immunohistochemical analysis; assay type: cell-based
Procedure, shortened: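 A549 cells on coverslips treated 48 h at 1 µM. Fixed in 4% paraformaldehyde for 20 min, permeabilised with 0.2% Triton X-100 for 5 min, then methanol overnight. Blocked in 1% BSA, anti-α-tubulin (1:1000) 2 h at room temperature, FITC anti-mouse secondary 1 h. Microtubule network integrity examined by fluorescence microscopy.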

A549 [12] = assay: Induction of apoptosis in human A549 cells assessed as nuclear condensation at 1 uM after 48 hrs by Hoechst staining-based fluorescence microscopic analysis; assay type: functional, cell-based
Procedure, shortened: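 10,000 A549 cells on coverslips, 24 h, then fresh medium with compound at 1 µM for 48 h. Vehicle control 0.001% DMSO. Hoechst 33258 added with 4% paraformaldehyde for 30 min at 37°C. Random fields imaged by fluorescence microscopy and scored qualitatively for chromatin condensation and nuclear fragmentation.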

A549 [13] = assay: Induction of apoptosis in human A549 cells assessed as caspase-3 activation at 1 to 2 uM after 48 hrs by ELISA relative to control; assay type: functional
Procedure, shortened: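 Colorimetric caspase-3 kit used. A549 cells treated 48 h at 1 and 2 µM, pelleted, washed in PBS, lysed 15 min, spun 15 min. Supernatant assayed by ELISA-based readout, fold change versus untreated control. Mean of two experiments, each in triplicate.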

A549 [14] = assay: Induction of apoptosis in human A549 cells assessed as DNA fragmentation at 1 uM after 48 hrs by agarose gel electrophoresis; assay type: functional, cell-based
Procedure, shortened: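 After 24 h settling, 1×10⁶ A549 cells/well treated 48 h at 1 µM. Pellet washed in PBS and lysed. Supernatant given SDS and RNase A for 2 h at 56°C, then proteinase K for 2 h at 37°C. DNA precipitated with ammonium acetate and cold ethanol at -80°C, washed in 80% ethanol, dissolved in TE. Laddering on 2% agarose gel.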

| Compound | IC50 (A549 [1]) [µM] | IC50 (HT-29) [µM] | IC50 (ACHN) [µM] | IC50 (DU-145) [µM] | IC50 (HeLa) [µM] | Activity (A549 [2]) [%] | Activity (A549 [3]) [%] | Activity (A549 [4]) [%] | Activity (A549 [5]) [%] | Activity (A549 [6]) [%] | Activity (A549 [7]) [%] | Activity (A549 [8]) [%] | Activity (A549 [9]) [%] | inhibition (Tubulin (Homo sapiens) [10]) [%] | IC50 (Tubulin) [µM] | inhibition (Tubulin (Homo sapiens) [11]) | Activity (A549 [12]) | fold change (FC) (A549 [13]) | Activity (A549 [14]) |
| --- | --- | --- | --- | --- | --- | --- | --- | --- | --- | --- | --- | --- | --- | --- | --- | --- | --- | --- | --- |
| O=C1OCC2=C1C(c1ccc(-c3ccc(-c4cc(F)c(F)c(F)c4)cc3)cc1)c1c(-c3ccccc3)n[nH]c1N2 (stereo unspecified) | 4.36 | 6.45 | 7.52 | 6.5 | 7.07 | – | – | – | – | – | – | – | – | – | – | – | – | – | – |
| O=C1OCC2=C1C(c1ccc(-c3ccc(-c4ccc(C(F)(F)F)cc4)cc3)cc1)c1c(-c3ccccc3)n[nH]c1N2 (stereo unspecified) | 5.75 | 8.51 | 5.24 | 6.45 | 6.16 | – | – | – | – | – | – | – | – | – | – | – | – | – | – |
| O=C1OCC2=C1C(c1ccc(-c3ccc(-c4cc(F)c(F)c(F)c4)cc3)cc1)c1cc3[nH]ccc3cc1N2 (stereo unspecified) | 5.49 | 6.6 | 6.45 | 13.2 | 10.5 | – | – | – | – | – | – | – | – | – | – | – | – | – | – |
| O=C1OCC2=C1C(c1ccc(-c3ccc(-c4cc(F)cc(Cl)c4)cc3)cc1)c1cc3[nH]ccc3cc1N2 (stereo unspecified) | 2.55 | 8.7 | 2.95 | 4.78 | 3.16 | – | – | – | – | – | – | – | – | – | – | – | – | – | – |
| O=C1OCC2=C1C(c1ccc(-c3ccc(-c4ccc(OC(F)(F)F)cc4)cc3)cc1)c1c(ccc3cn[nH]c13)N2 (stereo unspecified) | 0.87 | 1 | 0.95 | 0.98 | 1.24 | 1.08 | 1.01 | 64.52 | 38.41 | 2.39 | 2.35 | 32.01 | 58.23 | 60.1 | 2.95 | Active | Active | 3 | Active |
| O=C1OCC2=C1C(c1ccc(-c3ccc(-c4ccc(C(F)(F)F)cc4)cc3)cc1)c1cc3[nH]ccc3cc1N2 (stereo unspecified) | 10 | 7.41 | 7.58 | 12.6 | 16.6 | – | – | – | – | – | – | – | – | – | – | – | – | – | – |
| COc1cc([C@@H]2c3cc4c(cc3[C@H](O)[C@H]3COC(=O)[C@H]23)OCO4)cc(OC)c1OC [PODOFILOX] | 3.09 | 2.29 | 1.93 | 3.21 | – | – | – | – | – | – | – | – | – | 52 | – | – | – | – | – |
| O=C1OCC2=C1C(c1ccc(-c3ccc(-c4ccc(OC(F)(F)F)cc4)cc3)cc1)c1cc3[nH]ccc3cc1N2 (stereo unspecified) | 5.12 | 9.33 | 5.37 | 6.02 | 7.41 | – | – | – | – | – | – | – | – | – | – | – | – | – | – |
| O=C1OCC2=C1C(c1ccc(-c3ccc(-c4cc(F)cc(F)c4)cc3)cc1)c1cc3[nH]ccc3cc1N2 (stereo unspecified) | 5.49 | 6.45 | 5.75 | 8.7 | 8.51 | – | – | – | – | – | – | – | – | – | – | – | – | – | – |
| O=C1OCC2=C1C(c1ccc(-c3ccc(-c4ccc(F)cc4)cc3)cc1)c1c(ccc3cn[nH]c13)N2 (stereo unspecified) | 0.95 | 1.69 | 1.47 | 1.44 | 1.94 | – | – | – | – | – | – | – | – | – | – | – | – | – | – |
| O=C1OCC2=C1C(c1ccc(-c3ccc(-c4ccc(OC(F)(F)F)cc4)cc3)cc1)c1c(-c3ccccc3)n[nH]c1N2 (stereo unspecified) | 0.98 | 1.77 | 4.07 | 1.12 | 2.23 | – | – | – | – | – | – | – | – | – | – | – | – | – | – |
| O=C1OCC2=C1C(c1ccc(-c3ccc(-c4cc(F)cc(Cl)c4)cc3)cc1)c1c(ccc3cn[nH]c13)N2 (stereo unspecified) | 7.41 | 9.42 | 9.33 | 12.6 | 7.53 | – | – | – | – | – | – | – | – | – | – | – | – | – | – |
| O=C1OCC2=C1C(c1ccc(-c3ccc(-c4ccc(F)cc4)cc3)cc1)c1c(-c3ccccc3)n[nH]c1N2 (stereo unspecified) | 1.47 | 3.31 | 2.18 | 4.16 | 3.8 | – | – | – | – | – | – | – | – | – | – | – | – | – | – |
| O=C1OCC2=C1C(c1ccc(-c3ccc(-c4cc(F)c(F)c(F)c4)cc3)cc1)c1c(ccc3cn[nH]c13)N2 (stereo unspecified) | 3.98 | 8.91 | 7.41 | 6.91 | 5.49 | – | – | – | – | – | – | – | – | – | – | – | – | – | – |
| COc1cc([C@@H]2c3cc4c(cc3[C@@H](O[C@@H]3O[C@@H]5CO[C@@H](C)O[C@H]5[C@H](O)[C@H]3O)[C@H]3COC(=O)[C@H]23)OCO4)cc(OC)c1O [ETOPOSIDE] | 2.45 | 1.47 | 2.04 | 3.17 | 2.75 | 4.93 | 4.01 | 70.74 | 46.09 | 4.24 | 3.76 | 20.09 | 46.14 | – | – | – | – | – | – |
| O=C1OCC2=C1C(c1ccc(-c3ccc(-c4cc(F)cc(Cl)c4)cc3)cc1)c1c(-c3ccccc3)n[nH]c1N2 (stereo unspecified) | 2.88 | 6.3 | 3.16 | 5.75 | 6.02 | – | – | – | – | – | – | – | – | – | – | – | – | – | – |
| O=C1OCC2=C1C(c1ccc(-c3ccc(-c4ccc(F)cc4)cc3)cc1)c1cc3[nH]ccc3cc1N2 (stereo unspecified) | 4.36 | 8.91 | 5.75 | 7.24 | 9.54 | – | – | – | – | – | – | – | – | – | – | – | – | – | – |
| O=C1OCC2=C1C(c1ccc(-c3ccc(-c4cc(F)cc(F)c4)cc3)cc1)c1c(ccc3cn[nH]c13)N2 (stereo unspecified) | 0.91 | 1.02 | 0.95 | 1.28 | 1.23 | 1.27 | 1.22 | 69.78 | 41.23 | 4.39 | 5.21 | 24.56 | 52.34 | 51.3 | 2.74 | Active | Active | 3 | Active |
| O=C1OCC2=C1C(c1ccc(-c3ccc(-c4ccc(C(F)(F)F)cc4)cc3)cc1)c1c(ccc3cn[nH]c13)N2 (stereo unspecified) | 1.16 | 2.39 | 2.75 | 4.89 | 7.09 | – | – | – | – | – | – | – | – | – | – | – | – | – | – |
| O=C1OCC2=C1C(c1ccc(-c3ccc(-c4cc(F)cc(F)c4)cc3)cc1)c1c(-c3ccccc3)n[nH]c1N2 (stereo unspecified) | 6.72 | 5.83 | 14.1 | 10 | 8.12 | – | – | – | – | – | – | – | – | – | – | – | – | – | – |
